Source: ChEMBL document CHEMBL1125331, “6-Hydroxy-3-n-propyl-2,3,4,5-tetrahydro-1H-3-benzazepine and analogs: new centrally acting 5-HT1A receptor agonists” (J Med Chem, 1992)

Key:
[1] = tested on: Rattus norvegicus; experiment: Effect evaluated in vivo on 5-HTP accumulation in NE-rich hemispheres at a 50 dose uM/kg(po); assay type: functional
Outline: (§1)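 Male Sprague-Dawley rats (200–300 g) were pretreated with reserpine 5 mg/kg sc 18 h beforehand. Test drug was given at neutral pH, 5 mL/kg. Aromatic amino acid decarboxylase was blocked with NSD 1015. 5-HTP in the dissected brain region was assayed by HPLC with electrochemical detection.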

[2] = tested on: Rattus norvegicus; experiment: Effect evaluated in vivo on 5-HTP accumulation in corpus striatum at a dose 0.80 umol/kg (p.o.); assay type: functional; outline: as §1
[3] = tested on: Rattus norvegicus; experiment: Effect evaluated in vivo on 5-HTP accumulation in limbic system after subcutaneous administration; assay type: functional; settings: sc; outline: as §1
[4] = tested on: Rattus norvegicus; experiment: Effect evaluated in vivo on 5-HTP accumulation synthesis in NE-rich hemispheres after perioral administration; assay type: functional
Outline: (§2)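 Oral dosing in male Sprague-Dawley rats (200–300 g) pretreated with reserpine 5 mg/kg sc 18 h before. After decarboxylase inhibition with NSD 1015, brain 5-HTP or dopa accumulation (HPLC-electrochemical detection) indexed 5-HT synthesis, DA synthesis (limbic) or NE synthesis (hemispheres, mainly cortex).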

[5] = tested on: Rattus norvegicus; experiment: Effect evaluated in vivo on 5-HTP accumulation in NE-rich hemispheres at a 0.78 dose uM/kg(sc); assay type: functional; outline: as §1
[6] = tested on: Rattus norvegicus; experiment: Effect evaluated in vivo on 5-HTP accumulation in limbic system after perioral administration; assay type: functional; outline: as §1
[7] = tested on: Rattus norvegicus; experiment: Effect evaluated in vivo on 5-HTP accumulation in corpus striatum at a dose 12.5 umol/kg (s.c.); assay type: functional; outline: as §1
[8] = tested on: Rattus norvegicus; experiment: Effect evaluated in vivo on 5-HTP accumulation in NE-rich hemispheres at a 12.5 dose uM/kg(po); assay type: functional; outline: as §1
[9] = tested on: Rattus norvegicus; experiment: Effect evaluated in vivo on 5-HTP accumulation in corpus striatum at a dose 50 umol/kg (p.o.); assay type: functional; outline: as §1
[10] = tested on: Rattus norvegicus; experiment: Effect evaluated in vivo on 5-HTP accumulation in NE-rich hemispheres at a 12.5 dose uM/kg(sc); assay type: functional; outline: as §1
[11] = tested on: Rattus norvegicus; experiment: Effect evaluated in vivo on 5-HTP accumulation in limbic system at a dose 12.5 umol/kg (p.o.); assay type: functional; outline: as §2
[12] = tested on: Rattus norvegicus; experiment: Effect evaluated in vivo on 5-HTP accumulation in corpus striatum at a dose 3.1 umol/kg (p.o.); assay type: functional; outline: as §1
[13] = tested on: Rattus norvegicus; experiment: Effect evaluated in vivo on 5-HTP accumulation in corpus striatum at a dose 3.1 umol/kg (s.c.); assay type: functional; outline: as §1
[14] = tested on: Rattus norvegicus; experiment: Effect evaluated in vivo on NE synthesis in NE-rich hemispheres after subcutaneous administration; assay type: functional; settings: sc
Outline: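 Rats pretreated with reserpine 5 mg/kg sc 18 h before received test compound sc at 5 mL/kg in neutral solution. After decarboxylase inhibition with NSD 1015, dopa accumulation in hemispheres (mainly cortex) was measured by HPLC-electrochemical detection as an index of NE synthesis. Dose-response used 4–6 dose levels, n = 4.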

[15] = tested on: Rattus norvegicus; experiment: Effect evaluated in vivo on 5-HTP accumulation in NE-rich hemispheres at a 3.1 dose uM/kg(po); assay type: functional; outline: as §1
[16] = tested on: Rattus norvegicus; experiment: Effect evaluated in vivo on 5-HTP accumulation in NE-rich hemispheres at a 50 dose uM/kg(sc); assay type: functional; outline: as §1
[17] = tested on: Rattus norvegicus; experiment: Effect evaluated in vivo on 5-HTP accumulation in corpus striatum after subcutaneous administration; assay type: functional; settings: sc; outline: as §1
[18] = tested on: Rattus norvegicus; experiment: Effect evaluated in vivo on 5-HTP accumulation in limbic system at a dose 12.5 umol/kg (s.c.); assay type: functional
Outline: (§3)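 Male Sprague-Dawley rats (200–300 g) were pretreated with reserpine 5 mg/kg sc 18 h before. Test compound was given sc at 5 mL/kg in neutral solution. 5-HT synthesis rate was indexed by […] 5-HTP accumulation after decarboxylase inhibition with NSD 1015, measured by HPLC-electrochemical detection. Dose-response used 4–6 dose levels, n = 4.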

[19] = tested on: Rattus norvegicus; experiment: The compound was tested in vivo for locomotor activity in rats at 50 umol/kg after subcutaneous administration; assay type: functional
Outline: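 Male Sprague-Dawley rats received reserpine 5 mg/kg sc in the neck 18 h before testing. Test compound was given sc in the neck (n = 4). Rats were placed singly in photocell motility meters immediately after dosing, and counts were accumulated over 30 min (tests 9 a.m.–1 p.m.). Gross behaviour, including 5-HT syndrome, was observed throughout.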

[20] = tested on: Rattus norvegicus; experiment: Effect evaluated in vivo on 5-HTP accumulation in limbic system at a dose 0.78 umol/kg (s.c.); assay type: functional; outline: as §1
[21] = tested on: Rattus norvegicus; experiment: Effect evaluated in vivo on 5-HTP accumulation in limbic system at a dose 3.1 umol/kg (s.c.); assay type: functional; outline: as §3
[22] = tested on: Rattus norvegicus; experiment: Effect evaluated in vivo on 5-HTP accumulation in corpus striatum after perioral administration; assay type: functional; outline: as §1
[23] = biological target: T1, 5-hydroxytryptamine receptor 1A (Rattus norvegicus, UniProt P19327); experiment: Inhibitory activity against 5-hydroxytryptamine 1A receptor in rats, using [3H]8-OH-DPAT as radioligand
T1 sequence (P19327 whole entry): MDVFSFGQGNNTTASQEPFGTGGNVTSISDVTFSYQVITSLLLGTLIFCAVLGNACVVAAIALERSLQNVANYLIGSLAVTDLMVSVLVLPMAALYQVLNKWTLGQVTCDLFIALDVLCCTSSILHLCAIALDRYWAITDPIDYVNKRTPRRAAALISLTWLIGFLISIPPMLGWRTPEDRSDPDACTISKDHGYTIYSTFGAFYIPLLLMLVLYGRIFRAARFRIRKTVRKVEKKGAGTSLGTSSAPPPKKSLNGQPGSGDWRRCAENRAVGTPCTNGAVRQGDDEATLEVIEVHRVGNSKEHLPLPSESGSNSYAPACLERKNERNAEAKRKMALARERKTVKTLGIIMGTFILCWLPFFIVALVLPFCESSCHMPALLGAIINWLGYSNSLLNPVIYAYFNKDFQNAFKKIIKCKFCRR
Outline: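 Rat whole-brain membranes (minus brainstem and cerebellum) in 50 mM Tris pH 8.0 with 120 mM NaCl, 4 mM CaCl2, 4 mM MgCl2 and 10 μM pargyline. Rapid filtration, then scintillation counting. Nonspecific binding defined with 10 μM 5-HT. IC50 by semi-log plot and linear regression.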

[24] = tested on: Rattus norvegicus; experiment: Effect evaluated in vivo on 5-HTP accumulation in limbic system at a dose 3.1 umol/kg (p.o.); assay type: functional; outline: as §2
[25] = tested on: Rattus norvegicus; experiment: The compound was tested in vivo for locomotor activity in rats at 50 umol/kg after perioral administration; assay type: functional
Outline: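 Reserpine-pretreated rats (5 mg/kg sc, 18 h before) received test compound orally. Photocell motility counts were accumulated over 30 min, and gross behaviour, including 5-HT syndrome, was observed.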

[26] = tested on: Rattus norvegicus; experiment: Effect evaluated in vivo on 5-HTP accumulation in corpus striatum at a dose 0.78 umol/kg (s.c.); assay type: functional; outline: as §1
[27] = biological target: D(2) dopamine receptor (Rattus norvegicus, UniProt P61169); experiment: Inhibitory activity against Dopamine receptor D2 in rats using [3H]spiperone as radioligand
Outline: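 Rat striatal membranes in 50 mM potassium phosphate buffer pH 7.4 were incubated with 0.5 nM [3H]spiperone for 10 min at 37 °C. Specific binding was defined with 10 μM 6,7-ADTN.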

[28] = tested on: Rattus norvegicus; experiment: Effect evaluated in vivo on 5-HTP accumulation in limbic system at a dose 50 umol/kg (p.o.); assay type: functional; outline: as §2
[29] = tested on: Rattus norvegicus; experiment: Effect evaluated in vivo on 5-HTP accumulation in NE-rich hemispheres at a 3.1 dose uM/kg(sc); assay type: functional; outline: as §1
[30] = tested on: Rattus norvegicus; experiment: Effect evaluated in vivo on 5-HTP accumulation in rats limbic system at a dose 50 umol/kg (s.c.); assay type: functional; outline: as §3
[31] = tested on: Rattus norvegicus; experiment: Effect evaluated in vivo on 5-HTP accumulation in NE-rich hemispheres at a 0.80 dose uM/kg(po); assay type: functional; outline: as §1
[32] = tested on: Rattus norvegicus; experiment: Effect evaluated in vivo on 5-HTP accumulation in limbic system at a dose 0.80 umol/kg (p.o.); assay type: functional; outline: as §2
[33] = tested on: Rattus norvegicus; experiment: Effect evaluated in vivo on 5-HTP accumulation in corpus striatum at a dose 12.5 umol/kg (p.o.); assay type: functional; outline: as §1
[34] = tested on: Rattus norvegicus; experiment: Effect evaluated in vivo on 5-HTP accumulation in limbic system at a dose 0.20 umol/kg (s.c.); assay type: functional; outline: as §1
[35] = tested on: Rattus norvegicus; experiment: Effect evaluated in vivo on 5-HTP accumulation in limbic system at a dose 50 umol/kg (s.c.); assay type: functional; outline: as §3
[36] = tested on: Rattus norvegicus; experiment: Effect evaluated in vivo on 5-HTP accumulation in corpus striatum at a dose 0.20 umol/kg (s.c.); assay type: functional; outline: as §1
[37] = tested on: Rattus norvegicus; experiment: Effect evaluated in vivo on 5-HTP accumulation in NE-rich hemispheres at a 0.80 dose uM/kg(sc); assay type: functional; outline: as §1
[38] = tested on: Rattus norvegicus; experiment: Effect evaluated in vivo on 5-HTP accumulation in corpus striatum at a dose 0.80 umol/kg (s.c.); assay type: functional; outline: as §1
[39] = tested on: Rattus norvegicus; experiment: Effect evaluated in vivo on 5-HTP accumulation in limbic system at a dose 0.80 umol/kg (s.c.); assay type: functional; outline: as §3
[40] = tested on: Rattus norvegicus; experiment: Effect evaluated in vivo on 5-HTP accumulation in corpus striatum at a dose 50 umol/kg (s.c.); assay type: functional; outline: as §1
[41] = tested on: Rattus norvegicus; experiment: Effect evaluated in vivo on 5-HTP accumulation in NE-rich hemispheres after perioral administration; assay type: functional; outline: as §1
[42] = tested on: Rattus norvegicus; experiment: Effect evaluated in vivo on 5-HTP accumulation in NE-rich hemispheres at a 0.20 dose uM/kg(sc); assay type: functional; outline: as §1
[43] = tested on: Rattus norvegicus; experiment: Effect evaluated in vivo on 5-HTP accumulation in NE-rich hemispheres after subcutaneous administration; assay type: functional; settings: sc; outline: as §1

Sequence of D(2) dopamine receptor (P61169 whole entry): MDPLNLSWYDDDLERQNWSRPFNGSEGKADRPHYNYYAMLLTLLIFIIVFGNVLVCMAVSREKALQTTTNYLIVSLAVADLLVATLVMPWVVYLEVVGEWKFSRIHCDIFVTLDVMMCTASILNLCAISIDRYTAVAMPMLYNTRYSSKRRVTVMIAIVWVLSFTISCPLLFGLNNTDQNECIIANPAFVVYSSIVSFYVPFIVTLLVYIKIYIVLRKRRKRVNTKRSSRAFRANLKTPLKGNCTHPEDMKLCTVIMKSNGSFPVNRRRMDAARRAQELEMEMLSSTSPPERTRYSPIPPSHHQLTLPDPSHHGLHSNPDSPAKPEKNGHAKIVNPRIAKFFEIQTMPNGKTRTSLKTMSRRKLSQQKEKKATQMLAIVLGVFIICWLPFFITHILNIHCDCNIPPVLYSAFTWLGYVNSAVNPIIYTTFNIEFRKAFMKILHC

Compound	Control [2]	ED50 [3]	ED50 [6]	Control [9]	Control [11]	Control [12]	Control [13]	Control [16]	ED50 [17]	Locomotor activity [19]	Control [21]	ED50 [22]	IC50 [23]	Control [24]	Locomotor activity [25]	IC50 [27]	Control [28]	Control [29]	Control [32]	Control [33]	also measured
COc1cccc2c1CCN(CC1CC1)CC2	102%	1.7 µmol/kg	5.5 µmol/kg	48%	83%	59%	68%	43%	2.5 µmol/kg	107	67%	7 µmol/kg	0.12 µM	70%	31	7.6 µM	48%	77%	101%	77%	Control [1]: 50%; ED50 [4]: 6.5 µmol/kg; Control [5]: 95%; Control [7]: 60%; Control [8]: 89%; Control [10]: 85%; ED50 [14]: 4 µmol/kg; Control [15]: 75%; Control [18]: 56%; Control [20]: 84%; Control [26]: 88%; Control [30]: 42%; Control [31]: 102%
CCCN1CCc2c(Br)ccc(OC)c2CC1	112%	2.7 µmol/kg	13 µmol/kg	50%	76%	96%	71%	43%	3.2 µmol/kg	108	69%	14 µmol/kg	0.028 µM	90%	21	0.68 µM	48%	83%	88%	77%	Control [34]: 108%; Control [35]: 48%; Control [36]: 117%; Control [37]: 111%; Control [38]: 130%; Control [39]: 118%; Control [40]: 50%; ED50 [41]: 21 µmol/kg; Control [42]: 102%; ED50 [43]: 5 µmol/kg
